Experimental data reported in ChEMBL document CHEMBL4043205, “Picomolar inhibition of β-galactosidase (bovine liver) attributed to loop closure” (Bioorg Med Chem, 2017).
Active and inactive are the calls of the source. No cut-off for these calls is given here.

How the values were obtained:
[1] = target: T1, Beta-galactosidase (Bos taurus, UniProt Q58D55); assay: Inhibition of bovine liver beta-galactosidase using 4-nitrophenyl-beta-D-galactopyranoside substrate measured over 240 mins at 10 mins intervals by UV/Vis spectroscopy
T1 sequence (Q58D55 whole entry): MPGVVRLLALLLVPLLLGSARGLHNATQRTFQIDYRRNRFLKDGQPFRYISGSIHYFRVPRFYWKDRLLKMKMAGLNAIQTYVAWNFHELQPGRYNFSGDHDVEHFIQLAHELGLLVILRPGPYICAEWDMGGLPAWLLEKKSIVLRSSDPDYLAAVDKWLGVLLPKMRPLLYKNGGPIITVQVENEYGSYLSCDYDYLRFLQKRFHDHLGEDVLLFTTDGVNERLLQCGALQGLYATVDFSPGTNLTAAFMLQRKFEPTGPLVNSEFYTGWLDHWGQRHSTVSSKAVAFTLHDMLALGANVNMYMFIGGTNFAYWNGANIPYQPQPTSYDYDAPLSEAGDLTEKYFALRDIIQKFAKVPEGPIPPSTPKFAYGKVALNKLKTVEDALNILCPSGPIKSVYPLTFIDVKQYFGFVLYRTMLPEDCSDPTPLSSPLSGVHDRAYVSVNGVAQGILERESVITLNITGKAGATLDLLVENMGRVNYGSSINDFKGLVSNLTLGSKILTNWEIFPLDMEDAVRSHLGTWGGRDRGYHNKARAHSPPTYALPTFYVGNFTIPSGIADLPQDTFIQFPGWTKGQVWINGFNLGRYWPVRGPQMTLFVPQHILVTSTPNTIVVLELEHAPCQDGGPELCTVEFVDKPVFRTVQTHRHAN
Procedure, shortened: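 Bovine liver enzyme in 5 mM HEPES pH 7.50; 4-nitrophenyl-β-D-galactopyranoside mixed with 11 inhibitor dilutions (stocks 0.005–200 μM), equilibrated 30 °C 30 min, then enzyme added. Absorbance at 405 nm followed 240 min; final reads converted to percent inhibition against buffer control, plotted versus log inhibitor concentration; duplicates.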

[2] = target: T1, Beta-galactosidase; assay: Inhibition of bovine liver beta-galactosidase pre-incubated for 30 mins with 4-nitrophenyl-beta-D-galactopyranoside substrate before enzyme addition measured over 45 mins at 27 secs intervals by UV/Vis based spectroscopy
Procedure, shortened: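 Bovine liver enzyme (stock aliquot thawed, diluted in 5 mM HEPES, kept on ice). Varied 4-nitrophenyl-β-D-galactopyranoside with fixed inhibitor, pH 7.50 HEPES, equilibrated 30 °C 30 min before enzyme; 405 nm read for 45 min. Initial rates via ε 13,300 M−1 cm−1, fitted Michaelis-Menten at ≥2 inhibitor levels; competitive Ki from K′m = Km(1+[I]/Ki); duplicates, Lineweaver-Burk check.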

[3] = Inhibition of Aspergillus oryzae beta-galactosidase using 2-chloro-4-nitrophenyl b-dgalactopyranoside substrate
[4] = Inhibition of Aspergillus oryzae beta-galactosidase using 2-chloro-4-nitrophenyl b-dgalactopyranoside substrate relative to control
[5] = target: T2, Beta-galactosidase (Bos taurus) (UniProt Q58D55); assay: Competitive inhibition of bovine liver beta-galactosidase using 4-nitrophenyl-beta-D-galactopyranoside substrate measured over 240 mins at 10 mins intervals by UV/Vis spectroscopy based Lineweaver-Burk plot
T2 sequence (whole entry): T1 sequence (Q58D55 whole entry)

[6] = target: T2, Beta-galactosidase (Bos taurus); assay: Competitive inhibition of bovine liver beta-galactosidase using 4-nitrophenyl-beta-D-galactopyranoside substrate measured over 240 mins at 10 mins intervals by UV/Vis spectroscopy based Eddie-Hofstee plot
[7] = tested on: Aspergillus oryzae; assay: Inhibition of Aspergillus oryzae beta-galactosidase using 2-chloro-4-nitrophenyl b-dgalactopyranoside substrate by Lineweaver-Burk plot
[8] = tested on: Aspergillus oryzae; assay: Inhibition of Aspergillus oryzae beta-galactosidase using 2-chloro-4-nitrophenyl b-dgalactopyranoside substrate by Eddie-Hofstee plot
[9] = target: T2, Beta-galactosidase (Bos taurus); assay: Binding affinity to bovine liver beta-galactosidase assessed as induction of changes in enzyme molar ellipticity by CD spectroscopy
Procedure, shortened: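 The bovine liver enzyme stock was diluted in 5 mM HEPES and kept on ice. It was mixed 1:1 by volume with aqueous inhibitor stock and equilibrated. Ellipticity was recorded from 190–275 nm at 0.5 nm resolution in a 10 mm path cell, averaging 5 scans. Spectra were background-corrected for unbound inhibitor and buffer.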

[10] = tested on: Aspergillus oryzae; assay: Binding affinity to Aspergillus oryzae beta-galactosidase assessed as induction of changes in enzyme molar ellipticity by CD spectroscopy

CO[C@H]1C(NCc2ccc(C)cc2)=N[C@H](CO)[C@H](O)[C@@H]1O
IC50 [1]: 10800 nM | Ki [2]: 1500 nM | Ki [3]: 3400 nM | IC50 [4]: 41400 nM | Inhibition mode (qualitative, Lineweaver-Burk) [5]: Active | competitive inhibition (qualitative call) [6]: Active | inhibition activity [7]: Active | inhibition activity (qualitative) [8]: Active | Activity [9]: inactive | Activity [10]: inactive

OC[C@H]1N/C(=N\Cc2ccccc2)[C@H](O)[C@@H](O)[C@H]1O
IC50 [1]: 18.9 nM | Ki [2]: 0.05 nM | Ki [3]: 21.1 nM | IC50 [4]: 49 nM | Inhibition mode (qualitative, Lineweaver-Burk) [5]: Active | competitive inhibition (qualitative call) [6]: Active | inhibition activity [7]: Active | inhibition activity (qualitative) [8]: Active | Activity [9]: inactive | Activity [10]: inactive

N=C1N[C@H](CO)[C@H](O)[C@H](O)[C@H]1O
IC50 [1]: > 50000 nM | Ki [2]: 2000 nM | Ki [3]: 150 nM | IC50 [4]: 830 nM | Inhibition mode (qualitative, Lineweaver-Burk) [5]: Active | competitive inhibition (qualitative call) [6]: Active | inhibition activity [7]: Active | inhibition activity (qualitative) [8]: Active | Activity [9]: inactive | Activity [10]: inactive

CC(C)(C)c1ccc(C/N=C2\N[C@H](CO)[C@H](O)[C@H](O)[C@H]2O)cc1
IC50 [1]: 412 nM | Ki [2]: 0.11 nM | Ki [3]: 20.6 nM | IC50 [4]: 122 nM | Inhibition mode (qualitative, Lineweaver-Burk) [5]: Active | competitive inhibition (qualitative call) [6]: Active | inhibition activity [7]: Active | inhibition activity (qualitative) [8]: Active
